The target in test [1] is Glycogen synthase kinase-3 beta (Rattus norvegicus, UniProt P18266). Kind of test: Inhibition of rat GSK3-beta in L6 cells assessed as accumulation of glycogen. In kind it is cell-based.
For test [2], the target named is Glycogen synthase kinase-3 beta (Homo sapiens, UniProt P49841). The test is described as follows: Inhibition of human GSK3-beta by fluorescence anisotropy binding assay. Put shortly: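 Competitive fluorescence anisotropy binding against a fluorescently labelled inhibitor. Compound typically 24 pM–25 µM final, DMSO <3%. Equilibrated 60–180 min at ambient temperature; anisotropy read at ex 485/em 535 nm. Assay error ±0.2 log units.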
(In general: Fluorescence polarisation rises when a labelled molecule tumbles more slowly, as on binding a larger partner.)

Test [3] in a line: Inhibition of AMPK at 10 uM.
The target in test [4] is T1, Serine/threonine-protein kinase Chk1 (Homo sapiens) (UniProt O14757).
T1 sequence (whole entry): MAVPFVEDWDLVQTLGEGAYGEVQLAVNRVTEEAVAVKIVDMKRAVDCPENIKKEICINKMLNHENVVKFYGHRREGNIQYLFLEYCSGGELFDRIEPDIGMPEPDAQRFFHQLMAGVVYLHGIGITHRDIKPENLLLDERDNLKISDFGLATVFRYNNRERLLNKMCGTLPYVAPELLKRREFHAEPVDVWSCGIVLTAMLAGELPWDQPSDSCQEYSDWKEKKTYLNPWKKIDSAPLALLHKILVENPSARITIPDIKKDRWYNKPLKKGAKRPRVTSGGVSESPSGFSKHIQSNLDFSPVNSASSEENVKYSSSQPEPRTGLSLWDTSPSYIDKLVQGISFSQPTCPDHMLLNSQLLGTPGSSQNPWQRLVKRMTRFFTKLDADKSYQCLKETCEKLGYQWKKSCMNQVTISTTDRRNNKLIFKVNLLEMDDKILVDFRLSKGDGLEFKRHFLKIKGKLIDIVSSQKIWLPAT
Kind of test: Inhibition of CHK1 at 10 uM.

The target in test [5] is Mitogen-activated protein kinase 8 (Homo sapiens) (UniProt P45983). Kind of test: Inhibition of JNK1 at 10 uM.
Test [6] can be described thus: Inhibition of MAPK at 10 uM.
In test [7] the target is Dual specificity mitogen-activated protein kinase kinase 1 (Homo sapiens) (UniProt Q02750). Kind of test: Inhibition of MEK1 at 10 uM.
A short description of test [8]: Inhibition of PKA at 10 uM.
Test [9] concerns the target RAC-alpha serine/threonine-protein kinase (Homo sapiens) (UniProt P31749). Kind of test: Inhibition of PKBa at 10 uM.
Test [10] has as its target T2, Serine/threonine-protein kinase Sgk1 (Homo sapiens) (UniProt O00141).
T2 sequence (whole entry): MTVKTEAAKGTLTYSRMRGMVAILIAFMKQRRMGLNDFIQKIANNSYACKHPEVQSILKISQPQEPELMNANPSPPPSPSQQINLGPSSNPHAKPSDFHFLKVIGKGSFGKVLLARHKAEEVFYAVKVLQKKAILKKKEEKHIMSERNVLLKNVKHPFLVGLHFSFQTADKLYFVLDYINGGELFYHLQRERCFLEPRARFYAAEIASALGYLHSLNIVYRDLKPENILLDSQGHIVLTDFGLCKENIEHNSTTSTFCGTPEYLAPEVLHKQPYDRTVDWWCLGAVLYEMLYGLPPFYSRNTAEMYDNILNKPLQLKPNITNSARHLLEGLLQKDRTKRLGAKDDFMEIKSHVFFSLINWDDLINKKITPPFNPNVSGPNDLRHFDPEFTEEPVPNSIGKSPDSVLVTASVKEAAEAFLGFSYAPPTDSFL
The test is described as follows: Inhibition of SGK at 10 uM.

The target of test [11] is Cyclin-dependent kinase 2 (Homo sapiens) (UniProt P24941). Kind of test: Inhibition of CDK2 at 10 uM.
Test [12] can be described thus: Inhibition of GSK3 at 10 uM.
In test [13] the target is Vascular endothelial growth factor receptor 2 (Homo sapiens, UniProt P35968). The test is described as follows: Inhibition of VEGFR2.

pEC50, pIC50: −log10 of the molar value.

Glycogen synthase kinase-3 beta (Homo sapiens, UniProt P49841), sequence (P49841 whole entry): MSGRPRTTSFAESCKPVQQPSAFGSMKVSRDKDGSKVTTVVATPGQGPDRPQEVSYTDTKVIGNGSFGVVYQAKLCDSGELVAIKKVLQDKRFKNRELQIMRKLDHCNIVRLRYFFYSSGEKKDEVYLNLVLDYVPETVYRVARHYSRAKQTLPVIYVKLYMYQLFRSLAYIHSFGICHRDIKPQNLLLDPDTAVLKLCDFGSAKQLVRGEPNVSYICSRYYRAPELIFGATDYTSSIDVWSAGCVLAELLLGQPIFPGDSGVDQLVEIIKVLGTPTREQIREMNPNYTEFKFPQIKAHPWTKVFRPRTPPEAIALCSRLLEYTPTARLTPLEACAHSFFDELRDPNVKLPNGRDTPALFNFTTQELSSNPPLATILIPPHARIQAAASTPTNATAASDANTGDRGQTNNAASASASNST
Vascular endothelial growth factor receptor 2, sequence (P35968 whole entry): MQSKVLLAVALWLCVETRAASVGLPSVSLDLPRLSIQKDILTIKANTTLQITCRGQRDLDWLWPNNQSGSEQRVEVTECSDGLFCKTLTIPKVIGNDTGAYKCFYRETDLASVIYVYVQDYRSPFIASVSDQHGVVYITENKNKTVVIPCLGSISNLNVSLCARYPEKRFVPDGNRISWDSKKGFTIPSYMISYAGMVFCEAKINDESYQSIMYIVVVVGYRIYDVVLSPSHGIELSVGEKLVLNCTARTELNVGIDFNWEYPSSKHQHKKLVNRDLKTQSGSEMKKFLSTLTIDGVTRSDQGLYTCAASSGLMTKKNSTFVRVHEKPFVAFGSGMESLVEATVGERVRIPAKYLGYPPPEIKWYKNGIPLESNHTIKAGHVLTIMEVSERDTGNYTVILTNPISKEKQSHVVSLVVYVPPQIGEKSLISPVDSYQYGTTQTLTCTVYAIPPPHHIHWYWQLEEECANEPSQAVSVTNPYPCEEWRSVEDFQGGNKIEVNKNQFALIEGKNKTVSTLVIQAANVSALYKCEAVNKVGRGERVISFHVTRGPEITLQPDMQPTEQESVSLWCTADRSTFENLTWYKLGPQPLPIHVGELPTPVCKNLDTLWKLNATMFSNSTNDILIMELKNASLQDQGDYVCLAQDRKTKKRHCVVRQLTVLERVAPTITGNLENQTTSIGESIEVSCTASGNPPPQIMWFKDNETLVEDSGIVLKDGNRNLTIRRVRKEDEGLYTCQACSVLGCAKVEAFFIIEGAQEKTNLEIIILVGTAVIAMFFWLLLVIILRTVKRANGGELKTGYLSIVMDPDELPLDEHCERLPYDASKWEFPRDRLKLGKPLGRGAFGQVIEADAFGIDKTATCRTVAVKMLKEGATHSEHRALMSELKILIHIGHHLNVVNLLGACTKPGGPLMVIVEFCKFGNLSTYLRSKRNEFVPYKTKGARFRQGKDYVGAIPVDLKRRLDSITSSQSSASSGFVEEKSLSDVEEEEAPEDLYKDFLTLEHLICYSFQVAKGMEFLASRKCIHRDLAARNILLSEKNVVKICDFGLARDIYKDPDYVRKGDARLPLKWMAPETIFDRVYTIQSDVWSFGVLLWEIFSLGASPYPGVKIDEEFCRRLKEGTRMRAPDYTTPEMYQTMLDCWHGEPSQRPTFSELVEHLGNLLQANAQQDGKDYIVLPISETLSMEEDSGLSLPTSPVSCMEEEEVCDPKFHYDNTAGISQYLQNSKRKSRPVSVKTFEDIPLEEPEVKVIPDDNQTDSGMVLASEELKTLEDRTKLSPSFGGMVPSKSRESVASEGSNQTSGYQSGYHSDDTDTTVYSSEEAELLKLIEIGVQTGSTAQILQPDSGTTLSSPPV
RAC-alpha serine/threonine-protein kinase (Homo sapiens), sequence (P31749 whole entry): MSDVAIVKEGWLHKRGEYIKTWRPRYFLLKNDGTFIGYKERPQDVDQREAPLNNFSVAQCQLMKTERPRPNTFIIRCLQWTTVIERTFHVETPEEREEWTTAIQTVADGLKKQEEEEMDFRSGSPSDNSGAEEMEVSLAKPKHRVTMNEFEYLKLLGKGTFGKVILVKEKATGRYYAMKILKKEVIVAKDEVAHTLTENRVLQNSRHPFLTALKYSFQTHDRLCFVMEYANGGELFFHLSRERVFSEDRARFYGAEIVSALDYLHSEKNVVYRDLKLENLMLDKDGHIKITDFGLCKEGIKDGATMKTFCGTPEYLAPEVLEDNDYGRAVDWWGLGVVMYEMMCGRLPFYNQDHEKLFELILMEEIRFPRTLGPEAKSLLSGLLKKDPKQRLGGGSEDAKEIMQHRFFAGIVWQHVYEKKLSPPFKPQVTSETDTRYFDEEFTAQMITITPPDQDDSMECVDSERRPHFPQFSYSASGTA
Glycogen synthase kinase-3 beta (Rattus norvegicus, UniProt P18266), sequence (P18266 whole entry): as the sequence (P49841 whole entry) above, with V240M, T390P, T392A, A400T, T402A counted along it
Mitogen-activated protein kinase 8 (Homo sapiens), sequence (P45983 whole entry): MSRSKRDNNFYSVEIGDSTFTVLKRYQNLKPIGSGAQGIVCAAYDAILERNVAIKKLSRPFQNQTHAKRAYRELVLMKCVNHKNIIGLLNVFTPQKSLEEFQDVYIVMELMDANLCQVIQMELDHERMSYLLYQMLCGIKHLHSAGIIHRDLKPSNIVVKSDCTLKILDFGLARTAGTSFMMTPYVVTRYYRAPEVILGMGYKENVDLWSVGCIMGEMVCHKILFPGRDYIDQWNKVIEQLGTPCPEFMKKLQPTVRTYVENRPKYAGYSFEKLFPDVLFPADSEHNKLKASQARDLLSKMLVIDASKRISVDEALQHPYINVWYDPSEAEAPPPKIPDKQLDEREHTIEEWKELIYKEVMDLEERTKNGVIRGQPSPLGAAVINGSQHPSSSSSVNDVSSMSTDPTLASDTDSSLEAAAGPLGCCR
Dual specificity mitogen-activated protein kinase kinase 1 (Homo sapiens), sequence (Q02750 whole entry): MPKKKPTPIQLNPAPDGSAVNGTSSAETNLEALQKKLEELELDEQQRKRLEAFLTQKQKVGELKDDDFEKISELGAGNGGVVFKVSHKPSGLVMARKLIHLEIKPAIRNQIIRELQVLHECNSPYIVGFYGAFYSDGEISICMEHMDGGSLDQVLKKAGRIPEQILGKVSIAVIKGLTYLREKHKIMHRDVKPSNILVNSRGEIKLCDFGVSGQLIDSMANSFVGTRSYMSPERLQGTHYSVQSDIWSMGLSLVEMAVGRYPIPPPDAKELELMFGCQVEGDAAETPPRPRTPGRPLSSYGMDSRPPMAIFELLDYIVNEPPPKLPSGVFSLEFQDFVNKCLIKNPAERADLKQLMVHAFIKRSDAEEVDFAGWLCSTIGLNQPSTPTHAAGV

One may read the pEC50 as the negative decadic logarithm of the EC50, by convention in mol/L. What is called pIC50 is the negative decadic logarithm of the IC50, by convention in mol/L. A high value points to a low IC50. A word on the inhibition: it is the share of the control response that was lost under treatment. Regarding `Nc1ncnc2oc(-c3cccnc3)c(-c3ccc(NS(=O)(=O)c4ccccc4)cc3)c12`, the pEC50 in [1] is 5.49. Further, the pIC50 in test [2] is 7.52; in test [13], 5.95. Moreover, the inhibition was 44% in test [3]; 3% in test [4]; 7% in test [5]; 5% in test [6]; -0% in test [7]; -0% in [8]. Further, the inhibition is 29% in test [9], 3% in test [10], 27% in [11] and 100% in [12].
`CC(=O)Nc1ccc(-c2c(-c3cccnc3)oc3ncnc(N)c23)cc1`: the pIC50 in [2] was 5.79.
For `Nc1ncnc2oc(-c3cccnc3)c(-c3ccc(NS(=O)(=O)c4cccs4)cc3)c12`, in [2], the pIC50 is 7.64. This pIC50 is 1.85 log units higher than that of the compound before.
`Nc1ncnc2oc(-c3cccnc3)c(-c3ccc(NC(=O)c4cccc(F)c4)cc3)c12` gave a negative logarithm of the IC50 (pIC50) in test [2] of 5.80.
On the same count and under the same terms, for `COc1ccc(-c2oc3ncnc(N)c3c2-c2ccc(NS(=O)(=O)c3ccccc3)cc2)cc1` the value was less than 4.82; for `CS(=O)(=O)Nc1ccc(-c2c(-c3cccnc3)oc3ncnc(N)c23)cc1`, 6.32.
In turn, `COc1ccc(-c2oc3ncnc(N)c3c2-c2ccc(OC)cc2)cc1` had a pIC50 in test [2] of less than 4.82.

The record behind these values is ChEMBL document CHEMBL1142374, “Rational design of 4-amino-5,6-diaryl-furo[2,3-d]pyrimidines as potent glycogen synthase kinase-3 inhibitors” (Bioorg Med Chem Lett, 2008).
